Measured values: ChEMBL document CHEMBL4229554, “Design and Characterization of Novel Covalent Bromodomain and Extra-Terminal Domain (BET) Inhibitors Targeting a Methionine” (J Med Chem, 2018)
Calls of active or inactive are those of the source. The calls are words filed in the database; no cut-off is given here.

Columns and labels:
[1] = molecular target: T1, Bromodomain-containing protein 4 (Homo sapiens, UniProt O60885); assay: Inhibition of N-terminal His-tagged BRD4 (BD1) (unknown origin) using biotinylated tetra-acetylated histone H4 peptide after 30 mins by alpha-screen assay
[2] = molecular target: T1, Bromodomain-containing protein 4; assay: Inhibition of N-terminal His-tagged BRD4 (BD2) (unknown origin) using biotinylated tetra-acetylated histone H4 peptide after 30 mins by alpha-screen assay
[3] = molecular target: T1, Bromodomain-containing protein 4; assay: Inhibition of N-terminal His-tagged BRD4 (BD1/BD2) (unknown origin) using biotinylated tetra-acetylated histone H4 peptide after 30 mins by alpha-screen assay
[4] = molecular target: T1, Bromodomain-containing protein 4; assay: Binding affinity to N-terminal His-tagged BRD4 (BD1) (unknown origin) assessed as change in melting temperature at 100 uM after 0.5 hrs by SYPRO orange protein staining-based thermal denaturation assay
How it was run: (§1)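 N-terminally His-tagged recombinant BRD4(BD1), 5 µM, incubated with 100 µM compound and 5X SYPRO Orange in 50 mM NaCl/50 mM HEPES pH 7.4 for 30 min or 4 h. Protein thermal shift melt gives ΔTm; more than one transition may be resolved.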

[5] = molecular target: T1, Bromodomain-containing protein 4; assay: Binding affinity to N-terminal His-tagged BRD4 (BD1) (unknown origin) assessed as change in melting temperature at 100 uM after 4 hrs by SYPRO orange protein staining-based thermal denaturation assay; how it was run: as §1
[6] = molecular target: T1, Bromodomain-containing protein 4; assay: Inhibition of N-terminal His-tagged BRD4 (BD1) (unknown origin) using biotinylated tetra-acetylated histone H4 peptide after 5 mins by alpha-screen assay
How it was run: (§2)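 AlphaScreen: N-terminally His-tagged BRD4(BD1) (20–200 nM) with biotinylated tetra-acetylated H4 peptide (3–75 nM) in 50 mM HEPES, 100 mM NaCl, 0.1% BSA, pH 7.4, under green light. Nickel-chelate acceptor and streptavidin donor beads at 2 µg/mL final, serially diluted compounds added. Luminescence read at 570 nm.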

[7] = molecular target: T1, Bromodomain-containing protein 4; assay: Inhibition of N-terminal His-tagged BRD4 (BD1) (unknown origin) using biotinylated tetra-acetylated histone H4 peptide after 1 hr by alpha-screen assay; how it was run: as §2
[8] = molecular target: T1, Bromodomain-containing protein 4; assay: Inhibition of N-terminal His-tagged BRD4 (BD1) (unknown origin) using biotinylated tetra-acetylated histone H4 peptide after 4 hrs by alpha-screen assay; how it was run: as §2
[9] = test system: MV4-11; assay: Induction of apoptosis in human MV4-11 cells assessed as viable cells after 72 hrs by FITC annexin V-staining based flow cytometry (reference value: 96.4%); assay type: functional
[10] = test system: MV4-11; assay: Induction of apoptosis in human MV4-11 cells assessed as early apoptotic cells after 72 hrs by FITC annexin V-staining based flow cytometry (reference value: 1.87%); assay type: functional
[11] = test system: MV4-11; assay: Induction of apoptosis in human MV4-11 cells assessed as late apoptotic cells after 72 hrs by FITC annexin V-staining based flow cytometry (reference value: 1.53%); assay type: functional
[12] = test system: MV4-11; assay: Induction of apoptosis in human MV4-11 cells assessed as necrotic cells after 72 hrs by FITC annexin V-staining based flow cytometry (reference value: 0.21%); assay type: functional
[13] = test system: PBMC; assay: Cytotoxicity against human PBMC assessed as reduction in cell viability after 24 hrs by cell-titer 96 aqueous one solution reagent-based assay
[14] = molecular target: T1, Bromodomain-containing protein 4; assay: Ratio of IC50 for inhibition of N-terminal His-tagged BRD4 (BD1) (unknown origin) using biotinylated tetra-acetylated histone H4 peptide after 4 hrs by alpha-screen assay to IC50 for inhibition of N-terminal His-tagged BRD4(BD1) (unknown origin) using biotinylated tetra-acetylated histone H4 peptide after 5 mins by alpha-screen assay; how it was run: as §2
[15] = molecular target: T1, Bromodomain-containing protein 4; assay: Binding affinity to N-terminal His-tagged BRD4 (BD1) (unknown origin) assessed as change in melting temperature incubated for 4 hrs in presence of increasing concentrations of cysteine amino acids by SYPRO orange protein staining-based thermal denaturation assay
How it was run: (§3)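 Preformed BRD4(BD1)–compound covalent complex incubated with excess free cysteine or methionine. Reversibility assessed by SYPRO Orange thermal denaturation, monitoring the complex's Tm.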

[16] = molecular target: T1, Bromodomain-containing protein 4; assay: Binding affinity to N-terminal His-tagged BRD4 (BD1) (unknown origin) assessed as change in melting temperature incubated for 4 hrs in presence of increasing concentrations of methionine by SYPRO orange protein staining-based thermal denaturation assay; how it was run: as §3
[17] = molecular target: PH-interacting protein (Homo sapiens) (UniProt Q8WWQ0); assay: Binding affinity to PHIP (unknown origin) assessed as change in melting temperature at 100 uM after 0.5 to 4 hrs by SYPRO orange protein staining-based thermal denaturation assay
How it was run: (§4)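 Thermal shift (PTS) screen of non-BET bromodomains. Each domain at 5 µM incubated with 100 µM covalent or control compound plus 5X SYPRO Orange in 50 mM NaCl/50 mM HEPES pH 7.4 for 30 min or 4 h. Change in Tm recorded, with a search for a high-Tm species.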

[18] = molecular target: SWI/SNF-related matrix-associated actin-dependent regulator of chromatin subfamily A member 4 (Homo sapiens) (UniProt P51532); assay: Binding affinity to BRG1 (unknown origin) assessed as change in melting temperature at 100 uM after 0.5 to 4 hrs by SYPRO orange protein staining-based thermal denaturation assay; how it was run: as §4
[19] = molecular target: Transcription initiation factor TFIID subunit 1 (Homo sapiens) (UniProt P21675); assay: Binding affinity to TAF1(2) (unknown origin) assessed as change in melting temperature at 100 uM after 0.5 to 4 hrs by SYPRO orange protein staining-based thermal denaturation assay; how it was run: as §4
[20] = molecular target: Histone acetyltransferase p300 (Homo sapiens) (UniProt Q09472); assay: Binding affinity to P300 (unknown origin) assessed as change in melting temperature at 100 uM after 0.5 to 4 hrs by SYPRO orange protein staining-based thermal denaturation assay; how it was run: as §4
[21] = molecular target: T2, Peregrin (Homo sapiens) (UniProt P55201); assay: Binding affinity to BRPF1 (unknown origin) assessed as change in melting temperature at 100 uM after 0.5 to 4 hrs by SYPRO orange protein staining-based thermal denaturation assay; how it was run: as §4
T2 sequence (whole entry): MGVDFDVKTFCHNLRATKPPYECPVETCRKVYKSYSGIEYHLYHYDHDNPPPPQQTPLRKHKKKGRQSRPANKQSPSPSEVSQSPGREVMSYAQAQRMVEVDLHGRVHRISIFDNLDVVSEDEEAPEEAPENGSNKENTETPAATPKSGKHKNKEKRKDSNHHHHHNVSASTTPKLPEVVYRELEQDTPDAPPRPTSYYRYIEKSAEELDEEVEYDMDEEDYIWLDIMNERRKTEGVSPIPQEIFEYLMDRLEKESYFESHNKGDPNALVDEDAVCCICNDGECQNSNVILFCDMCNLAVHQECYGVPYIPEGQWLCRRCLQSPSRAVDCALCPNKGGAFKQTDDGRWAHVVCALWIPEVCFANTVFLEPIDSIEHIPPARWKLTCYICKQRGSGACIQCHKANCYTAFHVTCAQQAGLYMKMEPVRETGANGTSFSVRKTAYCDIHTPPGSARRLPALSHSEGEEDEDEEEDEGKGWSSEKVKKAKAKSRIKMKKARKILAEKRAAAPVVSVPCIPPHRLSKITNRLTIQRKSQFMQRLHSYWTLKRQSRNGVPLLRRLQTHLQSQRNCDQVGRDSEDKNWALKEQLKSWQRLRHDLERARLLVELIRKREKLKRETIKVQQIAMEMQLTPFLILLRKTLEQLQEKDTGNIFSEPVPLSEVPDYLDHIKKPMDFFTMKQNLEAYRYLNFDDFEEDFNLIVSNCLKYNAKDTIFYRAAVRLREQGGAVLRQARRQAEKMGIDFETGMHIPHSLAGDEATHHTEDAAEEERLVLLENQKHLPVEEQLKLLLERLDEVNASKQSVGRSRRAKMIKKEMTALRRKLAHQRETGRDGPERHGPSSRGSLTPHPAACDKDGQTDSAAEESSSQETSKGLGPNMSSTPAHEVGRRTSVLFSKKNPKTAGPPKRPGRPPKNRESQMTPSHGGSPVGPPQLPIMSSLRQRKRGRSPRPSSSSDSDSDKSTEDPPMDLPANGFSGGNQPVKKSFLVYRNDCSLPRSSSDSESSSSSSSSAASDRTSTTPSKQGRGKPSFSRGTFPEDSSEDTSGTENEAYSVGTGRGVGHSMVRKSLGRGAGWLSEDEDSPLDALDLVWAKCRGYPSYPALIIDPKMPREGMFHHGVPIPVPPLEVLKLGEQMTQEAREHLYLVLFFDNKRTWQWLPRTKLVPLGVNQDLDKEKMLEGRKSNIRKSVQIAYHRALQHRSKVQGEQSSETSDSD

[22] = molecular target: CREB-binding protein (Homo sapiens) (UniProt Q92793); assay: Binding affinity to CREBBP (unknown origin) assessed as change in melting temperature at 100 uM after 0.5 to 4 hrs by SYPRO orange protein staining-based thermal denaturation assay; how it was run: as §4

Sequence of Histone acetyltransferase p300 (Homo sapiens) (Q09472 whole entry): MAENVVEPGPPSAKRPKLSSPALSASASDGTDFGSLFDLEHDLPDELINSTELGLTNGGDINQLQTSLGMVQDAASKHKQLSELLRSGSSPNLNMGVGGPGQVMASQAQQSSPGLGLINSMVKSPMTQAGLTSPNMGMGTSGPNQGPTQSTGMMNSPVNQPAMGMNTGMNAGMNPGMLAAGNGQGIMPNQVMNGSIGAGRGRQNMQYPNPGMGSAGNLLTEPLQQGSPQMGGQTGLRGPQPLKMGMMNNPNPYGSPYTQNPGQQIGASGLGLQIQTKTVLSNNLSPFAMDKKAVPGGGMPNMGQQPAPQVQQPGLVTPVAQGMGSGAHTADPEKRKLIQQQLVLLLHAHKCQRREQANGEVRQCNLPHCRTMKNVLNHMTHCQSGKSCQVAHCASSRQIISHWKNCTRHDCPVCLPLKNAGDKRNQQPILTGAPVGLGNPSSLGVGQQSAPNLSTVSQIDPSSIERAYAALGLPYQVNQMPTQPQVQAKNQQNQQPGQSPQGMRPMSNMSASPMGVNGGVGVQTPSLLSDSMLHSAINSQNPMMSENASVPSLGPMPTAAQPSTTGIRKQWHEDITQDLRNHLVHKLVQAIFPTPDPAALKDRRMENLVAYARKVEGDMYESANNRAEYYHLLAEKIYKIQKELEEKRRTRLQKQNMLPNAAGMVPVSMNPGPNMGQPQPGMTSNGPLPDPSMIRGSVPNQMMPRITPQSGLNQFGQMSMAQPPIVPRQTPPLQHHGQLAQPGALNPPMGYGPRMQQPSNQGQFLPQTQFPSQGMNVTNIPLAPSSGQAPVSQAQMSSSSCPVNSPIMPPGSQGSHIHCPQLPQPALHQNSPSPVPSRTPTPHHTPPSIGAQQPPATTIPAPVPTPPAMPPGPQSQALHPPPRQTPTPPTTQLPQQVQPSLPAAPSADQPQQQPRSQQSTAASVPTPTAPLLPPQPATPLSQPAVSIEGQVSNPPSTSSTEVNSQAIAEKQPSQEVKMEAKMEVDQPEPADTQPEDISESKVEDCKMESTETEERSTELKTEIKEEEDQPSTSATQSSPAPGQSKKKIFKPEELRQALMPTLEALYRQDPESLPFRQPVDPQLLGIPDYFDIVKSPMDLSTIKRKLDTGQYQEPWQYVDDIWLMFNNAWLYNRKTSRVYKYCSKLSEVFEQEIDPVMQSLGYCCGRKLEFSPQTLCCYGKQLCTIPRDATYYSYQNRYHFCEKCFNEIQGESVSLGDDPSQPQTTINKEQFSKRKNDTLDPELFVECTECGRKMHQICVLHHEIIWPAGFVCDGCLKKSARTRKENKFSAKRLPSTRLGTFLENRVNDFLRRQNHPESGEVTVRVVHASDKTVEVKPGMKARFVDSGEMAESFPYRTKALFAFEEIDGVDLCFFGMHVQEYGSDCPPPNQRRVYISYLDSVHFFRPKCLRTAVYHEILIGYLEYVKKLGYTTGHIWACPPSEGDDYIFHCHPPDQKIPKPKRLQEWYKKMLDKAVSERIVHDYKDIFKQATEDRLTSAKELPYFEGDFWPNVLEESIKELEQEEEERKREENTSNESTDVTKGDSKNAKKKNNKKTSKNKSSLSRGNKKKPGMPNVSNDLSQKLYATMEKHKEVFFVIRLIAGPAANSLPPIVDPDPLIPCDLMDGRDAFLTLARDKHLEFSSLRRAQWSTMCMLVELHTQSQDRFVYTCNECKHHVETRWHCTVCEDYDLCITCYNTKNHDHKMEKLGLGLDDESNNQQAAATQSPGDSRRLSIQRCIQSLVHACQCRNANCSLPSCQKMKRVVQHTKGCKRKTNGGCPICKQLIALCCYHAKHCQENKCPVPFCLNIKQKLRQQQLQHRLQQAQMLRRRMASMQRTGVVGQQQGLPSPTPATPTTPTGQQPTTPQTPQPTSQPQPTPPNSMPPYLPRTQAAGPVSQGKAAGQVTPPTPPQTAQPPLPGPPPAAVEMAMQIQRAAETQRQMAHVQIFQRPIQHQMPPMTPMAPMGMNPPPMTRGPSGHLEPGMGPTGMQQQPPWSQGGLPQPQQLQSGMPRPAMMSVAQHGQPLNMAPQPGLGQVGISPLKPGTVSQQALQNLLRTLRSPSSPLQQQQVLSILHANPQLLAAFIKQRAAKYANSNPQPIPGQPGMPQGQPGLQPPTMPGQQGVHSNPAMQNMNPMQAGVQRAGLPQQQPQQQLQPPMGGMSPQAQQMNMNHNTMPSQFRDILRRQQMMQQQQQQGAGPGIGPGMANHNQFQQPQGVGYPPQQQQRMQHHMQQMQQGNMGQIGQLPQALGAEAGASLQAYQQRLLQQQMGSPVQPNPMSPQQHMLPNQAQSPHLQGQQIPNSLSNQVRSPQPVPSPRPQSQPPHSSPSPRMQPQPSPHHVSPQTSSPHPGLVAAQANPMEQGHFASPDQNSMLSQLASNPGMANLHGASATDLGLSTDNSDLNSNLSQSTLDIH
Sequence of Transcription initiation factor TFIID subunit 1 (Homo sapiens) (P21675 whole entry): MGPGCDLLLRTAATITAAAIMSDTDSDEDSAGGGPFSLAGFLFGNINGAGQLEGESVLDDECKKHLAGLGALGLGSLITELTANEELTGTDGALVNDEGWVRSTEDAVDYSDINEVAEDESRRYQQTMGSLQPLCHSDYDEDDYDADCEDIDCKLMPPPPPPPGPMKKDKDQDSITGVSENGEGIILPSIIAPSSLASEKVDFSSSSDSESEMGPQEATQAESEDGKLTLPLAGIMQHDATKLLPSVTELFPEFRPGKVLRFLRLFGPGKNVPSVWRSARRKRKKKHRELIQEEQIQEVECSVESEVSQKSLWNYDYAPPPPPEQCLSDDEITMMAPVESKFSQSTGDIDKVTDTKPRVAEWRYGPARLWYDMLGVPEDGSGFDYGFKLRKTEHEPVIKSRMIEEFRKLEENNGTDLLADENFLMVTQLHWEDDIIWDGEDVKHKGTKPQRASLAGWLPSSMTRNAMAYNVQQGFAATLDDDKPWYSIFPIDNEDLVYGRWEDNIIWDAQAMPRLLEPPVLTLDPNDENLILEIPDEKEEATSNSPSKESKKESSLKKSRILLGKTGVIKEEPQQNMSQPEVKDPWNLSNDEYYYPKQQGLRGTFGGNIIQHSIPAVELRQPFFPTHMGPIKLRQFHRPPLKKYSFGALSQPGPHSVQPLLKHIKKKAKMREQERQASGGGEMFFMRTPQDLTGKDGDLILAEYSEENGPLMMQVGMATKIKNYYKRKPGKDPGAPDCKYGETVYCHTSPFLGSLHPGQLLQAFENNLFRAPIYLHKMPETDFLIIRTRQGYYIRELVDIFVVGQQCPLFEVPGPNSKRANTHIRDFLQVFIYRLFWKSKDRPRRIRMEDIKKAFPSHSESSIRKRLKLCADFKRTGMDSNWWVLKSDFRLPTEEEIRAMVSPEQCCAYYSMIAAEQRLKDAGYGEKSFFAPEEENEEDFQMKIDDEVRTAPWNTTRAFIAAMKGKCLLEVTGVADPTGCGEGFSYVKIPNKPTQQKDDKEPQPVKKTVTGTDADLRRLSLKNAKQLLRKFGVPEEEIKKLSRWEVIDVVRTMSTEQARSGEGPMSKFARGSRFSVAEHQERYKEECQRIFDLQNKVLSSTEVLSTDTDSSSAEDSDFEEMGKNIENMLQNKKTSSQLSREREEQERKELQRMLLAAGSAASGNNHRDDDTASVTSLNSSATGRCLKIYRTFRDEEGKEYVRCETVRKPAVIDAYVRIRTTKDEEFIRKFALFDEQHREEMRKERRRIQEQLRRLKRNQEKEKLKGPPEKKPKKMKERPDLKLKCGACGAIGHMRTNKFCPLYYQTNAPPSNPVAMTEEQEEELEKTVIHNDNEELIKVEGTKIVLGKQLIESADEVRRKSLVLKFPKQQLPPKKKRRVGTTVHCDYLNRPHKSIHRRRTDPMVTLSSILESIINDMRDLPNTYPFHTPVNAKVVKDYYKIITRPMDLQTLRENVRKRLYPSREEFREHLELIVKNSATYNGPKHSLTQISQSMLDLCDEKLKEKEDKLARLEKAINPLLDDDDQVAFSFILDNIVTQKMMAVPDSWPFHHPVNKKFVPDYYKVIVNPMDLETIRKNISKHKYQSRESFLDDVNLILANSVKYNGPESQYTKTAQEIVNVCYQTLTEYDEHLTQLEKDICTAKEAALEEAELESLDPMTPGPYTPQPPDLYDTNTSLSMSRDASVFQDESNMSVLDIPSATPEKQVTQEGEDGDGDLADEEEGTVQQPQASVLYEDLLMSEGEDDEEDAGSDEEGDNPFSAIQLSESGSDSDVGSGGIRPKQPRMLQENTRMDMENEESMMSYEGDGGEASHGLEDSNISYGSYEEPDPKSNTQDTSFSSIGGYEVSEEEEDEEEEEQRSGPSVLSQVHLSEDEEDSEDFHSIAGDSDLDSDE

Compound: Cc1noc(C)c1-c1cc(N)c2ncn(Cc3ccccc3)c2c1
- IC50 [1]: 20 nM
- IC50 [2]: 10 nM
- IC50 [3]: 50 nM
- Activity [4]: Active
- Activity [5]: Active
- IC50 [6]: 17 nM
- IC50 [7]: 8 nM
- IC50 [8]: 19 nM
- Activity [9]: 17.6%
- Activity [10]: 45%
- Activity [11]: 24.2%
- Activity [12]: 13.3%
- Activity [13]: Non-Toxic
- Ratio IC50 [14]: 1

Compound: Cc1noc(C)c1-c1ccc(=O)n(Cc2ccccc2)c1
- IC50 [1]: 230 nM
- IC50 [2]: 80 nM
- IC50 [3]: 280 nM
- ΔTm [4]: 5 °C
- Activity [15]: Active
- Activity [16]: Active
- Activity [17]: inactive
- Activity [18]: inactive
- Activity [19]: inactive
- Activity [20]: inactive
- Activity [21]: inactive
- Activity [22]: inactive
